# Screens deposited in PubChem BioAssay by several laboratories.
# GSTO1 inh = blocks human GSTO1 in RBBP9 counter-screen. inhibition, % at 5.96 µM. P78417. AID 1974. actives 1.1% (n = 300,000). recombinant GSTO1, activity-based probe fluorescence polarization;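 active = inhibition above the campaign mean inhibition plus 3 SD, cut at about 35% in these data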;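 note: 0% = GSTO1-1 with DMSO and 100% = wells lacking GSTO1-1 enzyme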
# TDP2 inh = TDP2 (human) inhibition, absorbance primary screen; O95551; recombinant TDP2, T5PNP hydrolysis, p-nitrophenol absorbance 415 nm; inhibition, % at 12.8 µM; actives 0.34% (n = 370,000);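 active = inhibition above the mean of all tested compounds plus 3 SD, set per campaign, cut at about 25% in these data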;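 note: 0% = DMSO with enzyme and 100% = buffer with substrate but no TDP2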
#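 test system = human TDP2 enzyme | input = TDP2 enzyme at 120 nM final | medium = 50 mM Tris-HCl pH 7.5 with Mg2+, KCl, DTT, BSA | also added = T5PNP substrate, 5 mM | times = 2 h at 37 °C | technique = epi absorbance | benchmarks = high control without enzyme, low control DMSO plus TDP2 | replication = each compound tested once, singlicate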
# CTSL1 counter = counter-screen for PFM18AAP inhibitors: inhibitors of F. hepatica cathepsin L1; actives 0.49% (n = 300,000); inhibition, % at 5.96 µM; AID 1906; recombinant F. hepatica cathepsin L1, Z-Leu-Arg-MCA fluorescence;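 active = inhibition above the mean of all tested compounds plus 3 SD, set per screening campaign, cut at about 17% in these data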;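 note: 0% = plate median of test compound wells and 100% = 1 µM Z-Phe-Ala-diazomethylketone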
# PAD4 FP inh = inhibitors of human PAD4 | recombinant PAD4, RCA probe fluorescence polarization | inhibition, % at 6.36 µM | actives 0.41% (n = 330,000) | AID 485272;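 active = percent inhibition above a cutoff equal to the mean of all tested compounds plus 3 SD, cut at about 15% in these data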;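 note: 0% = PAD4 with RCA probe and DMSO and 100% = probe without PAD4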
# Target sequence (Q9UM07 whole entry, looked up): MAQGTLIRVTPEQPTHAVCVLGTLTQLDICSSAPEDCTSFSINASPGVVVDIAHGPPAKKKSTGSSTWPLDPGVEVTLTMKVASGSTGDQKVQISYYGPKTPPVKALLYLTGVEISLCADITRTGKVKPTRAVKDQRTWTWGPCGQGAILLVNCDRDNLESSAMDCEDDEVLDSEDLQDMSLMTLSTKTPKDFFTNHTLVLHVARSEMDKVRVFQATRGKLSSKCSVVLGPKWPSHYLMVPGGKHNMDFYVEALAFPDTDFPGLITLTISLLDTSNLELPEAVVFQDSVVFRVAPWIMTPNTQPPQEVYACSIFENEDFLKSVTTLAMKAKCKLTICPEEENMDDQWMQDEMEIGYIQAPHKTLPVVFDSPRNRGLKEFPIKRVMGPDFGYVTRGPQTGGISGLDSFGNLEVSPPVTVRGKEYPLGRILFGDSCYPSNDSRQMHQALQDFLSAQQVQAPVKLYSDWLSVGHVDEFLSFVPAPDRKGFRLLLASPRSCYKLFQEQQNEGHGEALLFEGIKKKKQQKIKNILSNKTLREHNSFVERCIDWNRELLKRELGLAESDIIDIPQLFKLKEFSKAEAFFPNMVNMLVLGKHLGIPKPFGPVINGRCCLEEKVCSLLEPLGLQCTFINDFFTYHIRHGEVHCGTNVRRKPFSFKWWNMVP
# HKDC1 inh = inhibitors of human hexokinase HKDC1. inhibition, % at 20 µM. AID 493160. recombinant HKDC1, G6PDH/diaphorase resazurin coupled fluorescence. actives 0.16% (n = 340,000);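 active = inhibition above about 35% when tested at 20 µM, limit read from the data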;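 note: plate controls were DMSO wells with enzyme for no effect and DMSO wells lacking enzyme for full effect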
#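 test system = in-house recombinant HK5 (HKDC1) enzyme | amount = HKDC1 at 5 µg/mL | control set = DMSO-enzyme wells negative, buffer-substituted wells positive | compound = one dose of 20 µM, 1% DMSO | schedule = reaction time 90 min, room temperature, protected from light | technique = resorufin fluorescence at 613 nm | reagent = glucose with 1 mM ATP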
# UCH37 DUB inh = human UCH37 deubiquitinating enzyme inhibition; Q9Y5K5; inhibition, % (no concentration beside the values); actives 0.33% (n = 330,000); purified proteasome/UCH37, Ub-AMC cleavage fluorescence; AID 588478;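 active = mean inhibition over replicate wells above about 20%, limit read from the data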;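 note: 0% = compound-free wells with enzyme and 100% = wells lacking proteasome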
#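 Material: Human UCH37 enzyme supplied as purified proteasome complex | Schedule: 30 min compound-proteasome preincubation then 25 min substrate reaction, room temperature | Detection: AMC fluorescence from Ub-AMC cleavage, excitation 355 nm, emission 460 nm | Benchmarks: Wells without proteasome as full block, compound-free enzyme plus substrate as uninhibited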
# UCH37 confirm = UCH37 Ub-AMC cleavage inhibition, confirmed; inhibition, % at 20 µM; actives 27% (n = 480); Proteasome-bound UCH37, Ub-AMC cleavage fluorescence; shares compounds with UCH37 DUB inh;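 active = average inhibition over replicates above about 50%, so the earlier screening hit is confirmed, limit read from the data; inactive = the rest, counted as false positives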;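 note: based on cleavage rate fitted by regression over a 30 min kinetic read; 0% = proteasome plus Ub-AMC and 100% = Ub-AMC without proteasome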
# * hit, by the source's call; i = inactive; . = not tested or not shown. Most compounds without a hit are left out; they make up all but 1.6% or so of the library.
SMILES,GSTO1 inh,TDP2 inh,CTSL1 counter,PAD4 FP inh,HKDC1 inh,UCH37 DUB inh,UCH37 confirm
CCCCNC1=CC(=O)C(NCCCC)=CC1=O,.,7.1,.,.,26.5,5.2,.
N#CC(=NNc1ccc([N+](=O)[O-])cc1)C(N)=S,.,.,.,.,.,29.0*,18.9
Cn1c(Cc2nc3ccccc3n2C)nc2ccccc21,2.1,0.7,-1.3,-1.9,4.4,41.9*,15.3
C=C(c1ccccc1)c1ccccc1N,3.2,1.2,2.1,-4.9,3.3,39.7*,-2.0
COc1ccc(C(=O)Oc2ccc(C=NO)cc2)cc1,.,.,.,.,.,-0.1,.
Oc1ccc2ccccc2c1C=Nc1nc2c(s1)CCCC2,.,.,.,.,.,42.2*,24.9
CC(=O)Nc1ccc(Sc2ccc([N+](=O)[O-])o2)cc1,.,-6.1,.,.,9.1,27.7*,25.8
O=C(O)CCC(=NNC(=O)c1ccccc1)c1cccs1,.,.,.,.,.,3.9,.
Cc1ccccc1OCC(=O)NCc1ccccc1,-1.7,-6.8,1.9,-2.7,-2.2,41.1*,15.4
O=C(CNS(=O)(=O)c1ccc([N+](=O)[O-])cc1)NN=Cc1ccc(O)cc1,.,.,.,.,.,1.8,.
CN1CCC/C1=C/C=C1\SC(=S)NC1=O,6.4,5.8,10.2,-5.1,-1.1,35.3*,33.7
CC(Cn1nc([N+](=O)[O-])cc1C)=NNC(=O)c1cccc(Br)c1,.,.,.,.,.,1.8,.
COCCNC(=O)/C(C#N)=C/c1ccc(N2CCOCC2)o1,6.3,2.4,6.1,-11.1,-2.2,37.6*,36.1
O=C1C[C@@H](c2ccc(O)cc2)Oc2cc(O)cc(O)c21,6.0,-5.6,15.7,5.7,-0.5,-2.9,.
CCOc1ccc(C2/C(=C(/O)c3ccc(F)cc3)C(=O)C(=O)N2CCCN(C)C)cc1 (centres undefined),-4.1,-0.4,-3.0,-2.0,-5.2,35.1*,15.9
Cc1nn(-c2ccccc2)c(C)c1C=NNC(=O)c1cc(C(C)(C)C)[nH]n1,.,.,.,.,.,2.7,.
C[N+]1(C)CCC(=C2c3ccccc3CC(=O)c3sccc32)CC1,31.8,18.1,-3.4,-7.2,2.5,75.4*,18.6
Cc1cc(C)c[n+](-c2nc3ccccc3nc2[N-]S(=O)(=O)c2ccc(Cl)cc2)c1,9.8,-1.2,-1.1,4.9,-8.1,3.9,.
O=C(NN=Cc1cccc(C(F)(F)F)c1)c1ccccc1O,.,.,.,.,.,-0.2,.
CC(C)Oc1ccc(Br)cc1C=NNC(N)=S,.,.,.,.,.,3.6,.
Oc1ccc(N=Nc2ccccc2-c2nn[nH]n2)c(O)c1,-6.0,17.2,2.8,0.2,1.5,26.9*,25.8
CC(=O)[C@H]1[C@@H]2C(=O)N(c3cccc(Cl)c3)C(=O)[C@@H]2[C@H]2c3ccccc3C=CN21,9.4,15.6,11.4,-8.4,12.6,39.9*,-8.7
C#CCOCCOCCOCCNc1nc(N2CCN(C(=O)[C@H](CCCCN)n3cc(CN)nn3)CC2)nc(N2CCN(C(=O)[C@H](CCCCN)n3cc([C@@H](N)[C@H](C)CC)nn3)CC2)n1,.,3.3,.,0.4,-10.4,36.0*,3.8
CCOC(=O)NN=C(C)c1ccc(C)c([N+](=O)[O-])c1,.,.,.,.,.,2.8,.
Cc1ccc(/C=C2\C(=O)ON=C2c2ccccc2)o1,1.1,4.3,15.8,-6.8,-5.2,8.5,.
SMILES,GSTO1 inh,TDP2 inh,CTSL1 counter,PAD4 FP inh,HKDC1 inh,UCH37 DUB inh,UCH37 confirm
C=CCN1C=CC(=CC=C(C#N)C#N)C=C1,-7.6,7.4,6.5,-7.1,-1.2,28.8*,20.0
CCOC(=O)c1c(N2C(=O)C3CC(C)=C(C)CC3C2=O)sc(C)c1C (centres undefined),-5.5,-0.2,-1.2,-0.7,6.2,43.1*,63.9*
Cc1onc(-c2ccccc2)c1C(=O)NC(=S)NNC(=O)c1ccc(O)cc1O,12.4,-14.3,1.0,-0.9,-39.6,-1.2,.
O=C(NC(=S)Nc1ccccc1N1CCCCC1)c1ccco1,-5.1,-17.0,2.7,3.6,-7.4,5.8,.
CC(Cn1nc([N+](=O)[O-])cc1C)=NNC(=O)COc1c(Cl)cc(Cl)cc1Cl,.,.,.,.,.,2.1,.
NS(=O)(=O)c1ccc(N=Nc2ccc(=O)[nH]c2O)cc1,6.5,1.9,10.3,-10.1,26.5,31.9*,14.6
CCCCCCCCCCCCCCCC[n+]1ccc(C=NO)cc1,.,.,.,.,.,53.0*,57.0*
Cc1cc(NC(=O)COc2ccccc2)n(-c2ccccc2)n1,-8.0,4.1,0.4,-4.3,-10.6,-2.6,.
CN1/C(=C\C=NNC(=O)c2ccccc2Br)C(C)(C)c2ccccc21,.,.,.,.,.,-1.2,.
O=C(O)C(c1ccccc1)N1C(=O)/C(=C\c2ccc(-c3ccccc3Cl)o2)SC1=S (centres undefined),17.9,-10.5,3.9,-26.5,17.8,38.4*,100.4*
CC(=NNc1ccc(F)cc1)c1ccc(N2CCOCC2)c(F)c1,.,.,.,.,.,0.3,.
CCCCNC1=CC(=O)C(=O)c2ccccc21,47.7*,15.6,1.9,-1.1,18.7,49.0*,36.6
COc1ccc(NC(C)C(=O)NN=Cc2ccccc2OCc2cccc(Br)c2)cc1 (centres undefined),.,.,.,.,.,3.5,.
[C-]#[N+][C@H](O[C@@H]1O[C@H](CO)[C@@H](O)[C@H](O)[C@H]1O)c1ccccc1,1.2,0.0,-3.2,-2.0,5.5,4.8,.
N#C/C(=C\c1ccc(N2CCOCC2)o1)C(=O)NCC1CCCO1 (centres undefined),1.3,-0.3,9.1,-2.7,-10.8,30.7*,40.1
CN(C)C(=O)C[n+]1ccc(/C=N/O)cc1,4.6,-4.0,2.3,-3.5,3.2,.,.
O=S(=O)(Nc1c(O)ccc2ccccc12)c1cccc2ccccc12,28.6,.,-1.4,-23.0,28.5,1.9,.
C[C@@H]1NC(=O)[C@H](CCC(N)=O)NC(=O)c2cc([N+](=O)[O-])cc(I)c2NCC[C@@H](C(N)=O)NC1=O,6.4,.,2.0,0.7,5.8,50.4*,-0.9
N#Cc1cn(-c2ccccc2)nc1C(=O)c1ccccc1,-14.5,-10.5,-5.6,-3.6,-1.7,36.5*,14.9
CON=Cc1c(-c2ccc(Cl)cc2)nc2cc(C)ccn12,.,.,.,.,.,-57.7,.
NC(=O)CC(NC(=O)Cc1ccc(Cl)cc1)c1ccc(NCCc2ccccc2F)c([N+](=O)[O-])c1 (centres undefined),20.5,-14.4,1.9,4.3,0.8,47.8*,2.5
CC(C)=CCC(C)(C)C1OCCN1C(=O)c1ccccc1 (centres undefined),0.1,11.1,2.0,-6.2,-4.0,63.4*,67.8*
Cc1cc(C(=O)NN=Cc2ccc(N3CCOCC3)cc2)c(C)o1,.,.,.,.,.,-131.8,.
